Compound activity from PubChem.
A selection: hits, their analogues and other compounds. The true share with any hit is near 2.1%.
PERK inhibitor – block of dimerizer-induced PERK translation repression, primary screen, PERK inhibitor project, CHO PERK-DD cells, SEAP luminescence, HTS; actives 0.17% (n = 220,000); CHO PERK-DD fusion, SEAP luminescence translation reporter; inhibition, % at 5.6 µM; Eukaryotic translation initiation factor 2-alpha kinase 3 (Homo sapiens), Q9NZJ5;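 active means inhibition above the mean inhibition of all tested compounds plus 3 SD, set separately per screening campaign, cut at about 2.9% in these data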;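 further: PERK kinase domain activated by AP20187 dimerizer at 100 nM; 0% = DMSO with dimerizer and 100% = rapamycin at 8.4 µM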
Target sequence (Q9NZJ5 whole entry, looked up, the tested form may be a part): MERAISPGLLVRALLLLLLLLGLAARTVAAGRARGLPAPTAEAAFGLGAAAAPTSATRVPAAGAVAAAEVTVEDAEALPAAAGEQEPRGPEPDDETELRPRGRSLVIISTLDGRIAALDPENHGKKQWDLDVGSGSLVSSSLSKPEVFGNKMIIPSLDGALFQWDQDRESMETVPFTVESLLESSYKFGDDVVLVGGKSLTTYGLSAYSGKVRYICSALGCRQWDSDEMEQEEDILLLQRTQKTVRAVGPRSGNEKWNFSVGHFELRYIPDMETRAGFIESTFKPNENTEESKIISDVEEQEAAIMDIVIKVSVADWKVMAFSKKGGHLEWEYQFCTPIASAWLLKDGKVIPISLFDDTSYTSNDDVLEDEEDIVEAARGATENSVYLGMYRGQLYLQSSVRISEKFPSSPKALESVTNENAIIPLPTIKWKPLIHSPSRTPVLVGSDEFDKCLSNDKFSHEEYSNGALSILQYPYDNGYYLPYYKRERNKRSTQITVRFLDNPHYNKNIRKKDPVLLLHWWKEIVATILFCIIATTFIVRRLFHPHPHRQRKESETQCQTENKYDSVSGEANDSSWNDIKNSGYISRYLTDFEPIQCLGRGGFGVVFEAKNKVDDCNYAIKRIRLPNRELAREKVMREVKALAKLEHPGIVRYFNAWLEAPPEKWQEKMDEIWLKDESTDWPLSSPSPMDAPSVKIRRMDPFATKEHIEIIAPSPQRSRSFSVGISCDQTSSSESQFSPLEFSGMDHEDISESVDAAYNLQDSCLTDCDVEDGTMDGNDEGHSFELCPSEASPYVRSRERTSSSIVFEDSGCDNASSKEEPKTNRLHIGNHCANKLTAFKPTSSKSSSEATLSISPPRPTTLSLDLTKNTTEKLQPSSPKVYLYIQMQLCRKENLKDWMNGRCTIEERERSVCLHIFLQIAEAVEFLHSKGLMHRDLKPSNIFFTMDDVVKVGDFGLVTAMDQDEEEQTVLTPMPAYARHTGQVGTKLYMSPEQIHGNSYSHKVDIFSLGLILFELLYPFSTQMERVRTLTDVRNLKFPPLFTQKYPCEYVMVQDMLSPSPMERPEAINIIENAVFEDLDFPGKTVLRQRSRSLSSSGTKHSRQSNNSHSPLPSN
Autophagy mod – autophagy modulators in MEF cells, primary screen, imaging, high-content, MEF GFP-LC3. MEF GFP-LC3 puncta imaging; test concentration mostly 10 µM. calls only at 10 µM (by protocol). actives 0.98% (n = 190,000);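 active means percentage of spot-positive cells more than 3 SD above its plate mean, without a fluorescence outlier flag or 80% toxicity; inconclusive means no clear call, values can overlap the other calls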;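 further: spot-positive cell cutoff set from DMSO-treated cells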
Ins promoter up – insulin promoter activators in MIN6 cells, imaging, high-content screening, mouse beta cells; MIN6 insulin promoter-GFP reporter; stronger effect = higher value; z-score at 5 µM; actives 0.3% (n = 190,000);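 active means z-score above 3 at 5 µM with at least 500 cells counted in the well; inconclusive means wells under 500 cells, flagged as cytotoxic or low count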
Insulin prom inh – inhibitors of insulin promoter-driven GFP, primary screen, imaging, TRM-6 cells (human fetal islet line), eGFP reporter, cell count; reporter expression induced with tamoxifen; inhibition, % at 2 µM; actives 0.9% (n = 130,000);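 active means inhibition above the mean plus 3 SD, with well images judged a real hit on visual review, cut at about 60% in these data, passing the limit was not always enough; inconclusive means inhibition over the cutoff but images rejected on review; inactive means inhibition not above the cutoff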
Dynein transport – inhibitors of GR-EGFP nuclear translocation, primary screen, dynein cargo transport inhibitor project, imaging, high-content, 3617.4 mouse cells | actives 0.47% (n = 220,000) | z-score, hits read low | test concentration mostly 20 µM; stimulated with dexamethasone, 1 µM; stronger effect = lower value | AID 1381, 2008;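 active means plate z-score of nuclear minus cytoplasmic receptor signal below a set negative limit, without overly bright fluorescence or cell loss, cut at about -3.5 in these data, passing the limit was not always enough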;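 further: z-score of nuclear minus cytoplasmic ring GR-EGFP intensity difference per well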
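medium = tetracycline-free induction medium containing charcoal-stripped FBS | probe or stimulus = dexamethasone, 1.0 µM final | timing = 48 h induction, then 1 h compound, then 30 min agonist, 37 °C | detection = automated 10x imaging of fixed Hoechst-stained cells | read-out basis = nuclear versus cytoplasmic GR-EGFP signal, averaged per well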
Dynein inh conf – dynein cargo transport inhibitors, GR-EGFP translocation, confirmation, imaging, high-content imaging, GR-EGFP cells; 3617.4 GR-EGFP nuclear translocation imaging, dexamethasone-induced; actives 69% (n = 1,000); shares compounds with Dynein transport; calls only at 20 µM; AID 463116, 2010;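 active means inhibition of receptor movement into the nucleus at or above a set limit in both runs, with normal cell brightness and cell count; inconclusive means limit reached in only one run, brightness and count normal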;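 further: dexamethasone at 1 µM final in well for 30 min; nuclear minus cytoplasmic GR-EGFP mean intensity difference in channel 2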
* = called active by the depositor; i = inactive; u = inconclusive; x = not tested or not shown; + = active, no number.

SMILES | PERK inhibitor | Autophagy mod | Ins promoter up | Insulin prom inh | Dynein transport | Dynein inh conf
COc1ccc(NC(=O)CSc2nncc3ccccc23)cc1 | 0 | i | -0.22 | 17 | -0.044 | x
Cc1cccc(C2=NC(C(F)(F)F)(C(F)(F)F)c3c(n(-c4ccc(F)cc4)c(=O)[nH]c3=O)N2)c1 | 0 | i | 0.52 | 0 | -3.7* | i
CCOc1ccc(N2C(=O)C(=O)/C(=C(/O)c3ccccc3)C2c2ccccc2[N+](=O)[O-])cc1 (stereo not given) | 1 | x | -0.57 | x | -0.22 | x
COc1cccc(C(=O)Oc2ccccc2/C=C\C(=O)c2cc3ccccc3o2)c1 | 1 | i | 0.98 | x | -4* | +
O=S(=O)(Cc1ccccc1)N1CCN(Cc2ccc3c(c2)OCO3)CC1 | -1 | i | -0.49 | -68 | 0.27 | x
O=c1c(Cl)c(Cl)cnn1Cc1nnc(-c2ccc(Cl)cc2)o1 | -1 | i | u | i | -4.8* | +
O=C(c1ccccc1)c1ccccc1C(=O)N1CCCC1 | 0 | i | 0.55 | u | 0.093 | x
N#CCCN(C(=O)CCl)c1cccc(Cl)c1 | 1 | i | 0.66 | x | -3.8* | +
CCC(C)(C)c1ccc(OCCCC[n+]2cccc(C)c2)c(C(C)(C)CC)c1 | 1 | i | u | -11 | -4.8* | i
O=C(CCl)N(C/C=C/c1ccccc1)c1ccc2c(c1)OCCO2 | 1 | i | 1.2 | x | -4* | +
O=C(N/N=C/c1c[nH]c2ccccc12)c1cccc([N+](=O)[O-])c1 | 0 | i | x | x | -0.18 | x
CC(=O)OCCCNc1cc(Sc2ccc(Cl)cc2)c2nonc2c1[N+](=O)[O-] | 1 | i | -1.9 | -141 | -4.8* | +
CN(C)S(=O)(=O)c1cccc(-n2sc3ccccc3c2=O)c1 | 0 | i | -0.12 | x | -3.6* | i
COC(=O)c1ccc(NC(=O)Nc2cccc(F)c2)cc1 | 0 | i | 0.5 | x | 0.26 | x
CCn1cc(/C=N/NS(=O)(=O)c2ccc(OC)cc2)c(C)n1 | 0 | i | 0.86 | -28 | -0.47 | x
O=S(=O)(c1ccc2ccccc2c1)N1CCCCCC1 | 1 | i | -1.9 | 33 | -0.73 | x
COC(=O)C1=CN(Cc2cccs2)C=C(C(=O)OC)C1c1cccc(O)c1 | 0 | i | -0.3 | x | -0.58 | x
CC(=O)n1cc(N(C(=O)CCl)c2ccc(C)cc2)c2ccccc21 | -2 | x | -0.95 | x | -6* | +
O=C(CCN1CCN(c2ccccc2F)CC1)c1ccc(Br)cc1 | 0 | i | 0.44 | x | -4.3* | i
Cc1ccc(C)c(NC(=O)C(c2ccccc2)N2CCOCC2)c1 (stereo not given) | 2 | i | -0.1 | x | 1.3 | x
O=C(CS(=O)c1ccccc1[N+](=O)[O-])Oc1ccc(Br)cc1 (stereo not given) | 0 | i | -0.09 | x | -0.15 | x
Cc1ccc(N2C(=O)c3cccc4c(N)ccc(c34)C2=O)c2cccnc12 | 0 | x | u | x | -5.4* | u
Cn1cccc1/C=N/NC(=O)c1cccc(OC(F)(F)C(F)F)c1 | 1 | i | -0.07 | x | 1.1 | x
CNCc1ccccc1Sc1cccc(O)c1 | 1 | i | -0.36 | -3 | -0.22 | x
O=C1/C(=C\c2ccco2)SC(=S)N1Cc1ccccc1 | 2 | i | 0 | -150 | 0.17 | x
SMILES | PERK inhibitor | Autophagy mod | Ins promoter up | Insulin prom inh | Dynein transport | Dynein inh conf
Cc1cccc2cc(COC(=O)c3ccccn3)c(=O)[nH]c12 | 1 | i | -1.3 | x | -0.3 | x
Cc1csc(-c2cnn(-c3ccccc3)c2NC(=O)c2ccc(C(F)(F)F)cc2)n1 | 0 | i | 0.38 | 19 | -0.3 | x
CNCc1ccccc1Sc1cc(O)ccc1O | 0 | i | x | x | -4* | +
O=C(C1=NN(c2ccccc2)C2C(=O)N(c3ccc(Cl)cc3)C(=O)C12)c1ccccc1 (stereo not given) | 1 | i | 0.77 | 16 | 0.15 | x
Cc1ccc(Cn2ncc(Cl)c(Cl)c2=O)cc1 | 0 | i | -0.04 | -68 | -3.3 | x
COc1ccc(S(=O)(=O)/N=C2/C=CC(=O)C(C)=C2C)cc1 | 0 | i | -0.07 | -4 | -1.3 | x
c1ccc(-c2cn(-c3ccccc3)c3ncnc(N4CCCCC4)c23)cc1 | 0 | i | -1.9 | -14 | 0.71 | x
c1ccc(C(CN2CCOCC2)c2ccccc2)cc1 | 0 | i | -0.3 | x | 0.37 | x
O=C(CSc1nccc(=O)[nH]1)Nc1ccc2c(c1)OCCO2 | 1 | i | -0.61 | x | 2.1 | x
Cc1ccc(Cn2cc(/C=N/Nc3ccc([N+](=O)[O-])cn3)c3ccccc32)cc1 | 0 | + | 2.3 | x | -4.6 | +
Cc1nn(-c2ccccc2)c2nc(C(Cl)(Cl)Cl)[nH]c(=O)c12 | 1 | x | 1.4 | x | 1.4 | x
CCCC(=O)N(C1CC(C)C(C#N)(C#N)C1(C#N)C#N)N(C)C (stereo not given) | -1 | x | -0.09 | x | -5.3* | i
O=Cc1[nH]c2ccccc2c1N(C(=O)CCl)c1ccccc1 | 0 | x | 0.74 | x | -7.6 | +
O=[N+]([O-])c1ccccc1N/N=C/c1c[nH]c2ccccc12 | -1 | i | x | 40 | -0.68 | x
CCN(C(=O)c1coc(=O)c(Br)c1)c1ccc2c(c1)OCO2 | 1 | i | x | 43 | -4.8* | +
O=C(CN1C2=NCCN2c2ccccc21)c1ccc(Br)s1 | -1 | i | -1 | -33 | -0.21 | x
C/C(=N\NC(=O)c1c(Cl)cnn1C)c1ccc(NC(=O)c2ccncc2)cc1 | 1 | i | 0.07 | 32 | 0.31 | x
Cc1ccccc1-n1nnnc1Sc1nnnn1-c1ccccc1 | 0 | i | x | 22 | -5.1* | +
Cn1cccc1/C=N/N1CCN(c2ccccc2)CC1 | 2 | i | 0.07 | x | 0.11 | x
COC(=O)c1cc(=O)n(Cc2ccc(F)cc2)c(=Nc2ccccc2)s1 | 1 | x | 0.22 | x | -4.6* | +
COc1ccccc1N1C(=O)C=C(Sc2nc(C)cc(C)n2)C1=O | 0 | x | 0.04 | x | -4* | +
CCn1cc(C2=NC(c3ccccc3)CO2)c2ccccc21 (stereo not given) | 0 | i | 0.1 | 25 | 0.37 | x
CS(=O)(=O)c1ccc(C(=O)OCc2nnc(-c3ccccc3)o2)cc1[N+](=O)[O-] | 0 | i | 0.26 | -8 | -6.6* | +
